Measurements published in ChEMBL document CHEMBL2321737, “Selective inhibition of glycosyltransferases by bivalent imidazolium salts” (Bioorg Med Chem, 2013).
pIC50: −log10 of the molar value. Values joined by “and” are separate entries in the source; they are usually repeats but may differ in a detail not shown here. Equal values may be shown once. Active and inactive are the calls of the source. The rule behind the calls is not given here.

What was measured:
[1] = biological target: T1, Beta-1,3-galactosyltransferase 5 (Homo sapiens) (UniProt Q9Y2C3); test: Inhibition of human recombinant soluble His-tagged beta3-GalT5 expressed in insect cells using GlcNAcbeta-Bn as substrate at 0.5 mM after 1 hr relative to control
T1 sequence (whole entry): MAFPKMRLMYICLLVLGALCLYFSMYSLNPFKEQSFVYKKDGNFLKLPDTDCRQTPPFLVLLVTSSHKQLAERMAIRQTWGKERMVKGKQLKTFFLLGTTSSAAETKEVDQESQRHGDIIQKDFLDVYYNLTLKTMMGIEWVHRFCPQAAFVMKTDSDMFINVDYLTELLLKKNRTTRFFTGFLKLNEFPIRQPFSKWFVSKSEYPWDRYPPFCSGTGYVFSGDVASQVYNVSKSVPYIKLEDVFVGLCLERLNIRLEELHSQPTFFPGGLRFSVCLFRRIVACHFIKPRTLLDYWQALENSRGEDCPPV
Method in brief: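 Soluble His-tagged human β3-GalT5 expressed in insect cells and purified, 0.37 µg. Acceptor 0.5 mM GlcNAcβ-Bn, donor 0.5 mM UDP-Gal, inhibitor 0.5 mM bis-imidazolium salt in 10% ethanol. 1 h at 37 °C. Product isolated on AG1-X8 resin and counted by scintillation. % inhibition versus no-inhibitor control; blanks lacked acceptor. Mean ± SD of replicates.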

[2] = biological target: T2, Beta-1,4-galactosyltransferase 1 (Homo sapiens) (UniProt P15291); test: Inhibition of human recombinant soluble His-tagged beta4-GalT1 expressed in Escherichia coli BL21 using GlcNAcbeta-Bn as substrate at 0.5 mM after 1 hr relative to control
T2 sequence (whole entry): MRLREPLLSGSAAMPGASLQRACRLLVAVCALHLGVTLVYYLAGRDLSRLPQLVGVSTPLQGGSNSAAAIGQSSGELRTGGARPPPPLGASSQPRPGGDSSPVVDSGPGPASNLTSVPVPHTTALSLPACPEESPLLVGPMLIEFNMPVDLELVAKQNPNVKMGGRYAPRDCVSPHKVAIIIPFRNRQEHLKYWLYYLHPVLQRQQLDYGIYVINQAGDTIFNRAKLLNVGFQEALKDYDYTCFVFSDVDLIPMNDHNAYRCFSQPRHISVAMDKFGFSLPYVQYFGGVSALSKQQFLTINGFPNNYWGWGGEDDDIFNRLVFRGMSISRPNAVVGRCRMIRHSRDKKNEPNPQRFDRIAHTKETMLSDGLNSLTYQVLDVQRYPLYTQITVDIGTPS
Method in brief: (§1)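 Single point at 0.5 mM bis-imidazolium salt, 10% ethanol. Acceptor 0.5 mM GlcNAcβ-Bn, donor 0.5 mM UDP-Gal. […] Enzyme: 0.34 µg His-tagged human β4-GalT1 from BL21, or bovine milk β4-GalT1. Mean ± SD of replicates.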

Homo sapiens [3] = species on record: Homo sapiens; test: Inhibition of human C2GnT2 using GlcNAcbeta3GalNAcalpha-pnp as substrate at 0.5 mM after 1 hr in presence of phosphatidylcholine
[4] = biological target: T3, Acetylgalactosaminyl-O-glycosyl-glycoprotein beta-1,3-N-acetylglucosaminyltransferase (Homo sapiens) (UniProt Q6ZMB0); test: Inhibition of human B3GnT6 using GalNAcalpha-Bn as substrate at 0.5 mM after 1 hr in presence of phosphatidylcholine
T3 sequence (whole entry): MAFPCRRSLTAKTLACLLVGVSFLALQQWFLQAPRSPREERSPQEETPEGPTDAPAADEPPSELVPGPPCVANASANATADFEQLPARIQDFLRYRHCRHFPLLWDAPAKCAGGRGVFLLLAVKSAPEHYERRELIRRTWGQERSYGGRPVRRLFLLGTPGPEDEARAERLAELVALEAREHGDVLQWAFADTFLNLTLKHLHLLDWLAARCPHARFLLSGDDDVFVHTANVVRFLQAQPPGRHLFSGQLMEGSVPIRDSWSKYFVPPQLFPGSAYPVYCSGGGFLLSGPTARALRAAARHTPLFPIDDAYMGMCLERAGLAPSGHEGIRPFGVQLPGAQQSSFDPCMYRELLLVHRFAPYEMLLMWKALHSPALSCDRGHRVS

[5] = biological target: T4, Alpha-1,6-mannosyl-glycoprotein 2-beta-N-acetylglucosaminyltransferase (Homo sapiens) (UniProt Q10469); test: Inhibition of human GNT2 […] using GnMan3-octyl as substrate at 0.5 mM after 1 hr in presence of phosphatidylcholine
T4 sequence (whole entry): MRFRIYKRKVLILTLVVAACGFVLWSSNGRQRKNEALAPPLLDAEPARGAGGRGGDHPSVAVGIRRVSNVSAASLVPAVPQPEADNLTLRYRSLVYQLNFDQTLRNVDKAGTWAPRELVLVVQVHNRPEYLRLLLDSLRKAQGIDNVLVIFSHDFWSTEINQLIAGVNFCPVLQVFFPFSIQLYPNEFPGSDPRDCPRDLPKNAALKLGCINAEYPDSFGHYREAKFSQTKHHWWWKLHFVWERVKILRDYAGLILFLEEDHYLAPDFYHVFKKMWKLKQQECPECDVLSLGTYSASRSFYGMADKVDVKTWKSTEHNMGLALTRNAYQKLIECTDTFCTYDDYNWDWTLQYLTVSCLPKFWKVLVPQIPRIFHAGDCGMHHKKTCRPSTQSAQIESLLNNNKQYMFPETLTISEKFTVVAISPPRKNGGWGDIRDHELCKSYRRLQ

Bos taurus = species on record: Bos taurus; test: Inhibition of bovine polypeptide GalNAcT1 using AQPTPPP as substrate at 0.5 mM after 1 hr relative to control
[6] = biological target: Glycoprotein-N-acetylgalactosamine 3-beta-galactosyltransferase 1 (Homo sapiens) (UniProt Q9NS00); test: Inhibition of human C1GalT Gal-transferase using GalNAcalpha-Bn as substrate at 0.5 mM after 1 hr in presence of phosphatidylcholine
[7] = biological target: T5, Beta-1,3-galactosyl-O-glycosyl-glycoprotein beta-1,6-N-acetylglucosaminyltransferase (Homo sapiens) (UniProt Q02742); test: Inhibition of human C2GnT1 using Galbeta3GalNAcalpha-Bn as substrate at 0.5 mM after 1 hr in presence of phosphatidylcholine
T5 sequence (whole entry): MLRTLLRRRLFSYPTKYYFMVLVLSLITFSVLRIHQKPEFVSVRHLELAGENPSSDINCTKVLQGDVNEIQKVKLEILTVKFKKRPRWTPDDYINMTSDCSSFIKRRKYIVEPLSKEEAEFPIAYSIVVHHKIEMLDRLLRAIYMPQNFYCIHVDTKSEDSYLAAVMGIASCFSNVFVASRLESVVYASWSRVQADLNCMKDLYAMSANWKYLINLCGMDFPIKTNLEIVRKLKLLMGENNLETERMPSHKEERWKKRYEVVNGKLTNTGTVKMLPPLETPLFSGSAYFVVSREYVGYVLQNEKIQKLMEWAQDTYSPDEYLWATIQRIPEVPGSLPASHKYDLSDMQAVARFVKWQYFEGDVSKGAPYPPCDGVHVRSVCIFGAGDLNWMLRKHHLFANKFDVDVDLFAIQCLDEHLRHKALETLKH

Homo sapiens [8] = species on record: Homo sapiens; test: Inhibition of human C2GnT2 using Galbeta3GalNAcalpha-Bn as substrate at 0.5 mM after 1 hr in presence of phosphatidylcholine
[9] = biological target: T6, Beta-1,4-galactosyltransferase 1 (Bos taurus) (UniProt P08037); test: Inhibition of bovine milk beta4-GalT1 using GlcNAcbeta-Bn as substrate at 0.5 mM after 1 hr relative to control; method in brief: as §1
T6 sequence (whole entry): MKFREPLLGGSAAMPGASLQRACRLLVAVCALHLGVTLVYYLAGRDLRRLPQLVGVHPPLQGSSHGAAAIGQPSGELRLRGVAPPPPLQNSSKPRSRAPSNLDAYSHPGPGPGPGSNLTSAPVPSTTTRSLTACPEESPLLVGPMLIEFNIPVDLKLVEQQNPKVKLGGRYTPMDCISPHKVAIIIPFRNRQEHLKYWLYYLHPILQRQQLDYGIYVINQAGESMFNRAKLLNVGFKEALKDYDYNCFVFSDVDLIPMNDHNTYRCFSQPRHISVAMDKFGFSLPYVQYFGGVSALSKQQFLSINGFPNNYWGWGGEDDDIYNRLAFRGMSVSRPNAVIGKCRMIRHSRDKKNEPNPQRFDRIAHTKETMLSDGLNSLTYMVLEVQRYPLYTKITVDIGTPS

[10] = biological target: Beta-1,3-galactosyltransferase 5 (Homo sapiens) (UniProt Q9Y2C3); test: Inhibition of human recombinant soluble His-tagged beta3-GalT5 expressed in insect cells using GlcNAcbeta-Bn as substrate after 1 hr
[11] = biological target: Beta-1,3-galactosyltransferase 5 (Homo sapiens) (UniProt Q9Y2C3); test: Inhibition of human recombinant soluble His-tagged beta3-GalT5 expressed in insect cells using GlcNAcbeta-Bn as substrate at 0.5 mM after 1 hr in presence of phosphatidylcholine
[12] = Inhibition of human GNT1 using Man3-octyl as substrate at 0.5 mM after 1 hr in presence of phosphatidylcholine
[13] = biological target: Beta-1,3-galactosyltransferase 5 (Homo sapiens) (UniProt Q9Y2C3); test: Inhibition of human recombinant soluble His-tagged beta3-GalT5 expressed in insect cells using GlcNAcbeta-Bn as substrate at 0.5 mM after 1 hr in presence of triton X-100
[14] = biological target: T7, Beta-1,4-galactosyltransferase 1 (Bos taurus, UniProt P08037); test: Inhibition of bovine milk beta4-GalT1 using GlcNAcbeta-Bn as substrate after 1 hr relative to control
T7 sequence (P08037 whole entry): T6 sequence (whole entry)
Method in brief: (§2)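 Dose-response series of bis-imidazolium salt in 10% ethanol, 0.5 mM GlcNAcβ-Bn acceptor, 0.5 mM UDP-Gal donor. 1 h at 37 °C. Product isolated on AG1-X8 anion-exchange resin (chloride form) with water elution, then scintillation counting. Controls lacked acceptor or inhibitor. IC50 fitted from inhibition curves. Enzyme source: bovine milk β4-GalT1 or bacterially expressed, purified human β4-GalT1.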

[15] = biological target: T8, Beta-1,4-galactosyltransferase 1 (Homo sapiens, UniProt P15291); test: Inhibition of human recombinant soluble His-tagged beta4-GalT1 expressed in Escherichia coli BL21 using GlcNAcbeta-Bn as substrate after 1 hr relative to control; method in brief: as §2
T8 sequence (P15291 whole entry): T2 sequence (whole entry)

Glycoprotein-N-acetylgalactosamine 3-beta-galactosyltransferase 1 (Homo sapiens), sequence (Q9NS00 whole entry): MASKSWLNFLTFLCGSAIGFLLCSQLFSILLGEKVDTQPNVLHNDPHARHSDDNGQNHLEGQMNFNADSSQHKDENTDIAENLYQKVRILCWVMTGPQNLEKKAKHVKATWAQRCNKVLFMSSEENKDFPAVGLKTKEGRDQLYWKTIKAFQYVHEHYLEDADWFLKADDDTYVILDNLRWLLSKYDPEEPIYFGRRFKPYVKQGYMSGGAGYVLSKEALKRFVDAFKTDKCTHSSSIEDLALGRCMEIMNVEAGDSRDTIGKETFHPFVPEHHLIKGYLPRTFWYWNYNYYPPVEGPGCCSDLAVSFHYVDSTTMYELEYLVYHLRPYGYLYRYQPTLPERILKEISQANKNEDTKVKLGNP

| Structure (SMILES) | inhibition [1] | inhibition [2] | other results |
| --- | --- | --- | --- |
| c1cn(CCCCCCCCCCCCCCCn2ccnc2)cn1 | < 1% | < 1% | – |
| C[n+]1ccn(CCCCCCCCCCCCCCCCCCCCCCn2cc[n+](C)c2)c1 | 95% | 78% | inhibition (Homo sapiens [3]): < 1%; inhibition [4]: 78%; inhibition [5]: < 1%; inhibition (Bos taurus): 100%; inhibition [6]: < 1%; inhibition [7]: 100%; inhibition (Homo sapiens [8]): < 1%; inhibition [9]: 78%; pIC50 [10]: 3.40 |
| C[n+]1ccn(CCCCCCCCCCCCCCCCCCCCn2cc[n+](C)c2)c1 [listing 1 of 3 here] | 79.2% and 84% | 40.7% and 54% | inhibition [11]: inactive; inhibition (Homo sapiens [3]): < 1%; inhibition [4]: 80% and 94.4%; inhibition [5]: < 1%; inhibition (Bos taurus): 96.8% and 91%; inhibition [12]: < 1%; inhibition [6]: < 1%; inhibition [7]: 100%; inhibition (Homo sapiens [8]): < 1%; inhibition [13]: inactive; inhibition [9]: 40.7% and 54% |
| c1cn(CCCCCCCCCCn2ccnc2)cn1 | < 1% | < 1% | – |
| c1cn(CCCCn2ccnc2)cn1 | < 1% | < 1% | – |
| C[n+]1ccn(CCCCCCCCCCCCCCCCn2cc[n+](C)c2)c1 | < 1% | < 1% | – |
| c1cn(CCCCCCCCn2ccnc2)cn1 | < 1% | < 1% | – |
| c1cn(CCCCCCCCCCCCn2ccnc2)cn1 | < 1% | < 1% | – |
| C[n+]1ccn(CCCCCCn2cc[n+](C)c2)c1 | < 1% | < 1% | – |
| C[n+]1ccn(CCCCCCCCn2cc[n+](C)c2)c1 | < 1% | < 1% | – |
| c1cn(CCCCCCCCCCCn2ccnc2)cn1 | < 1% | < 1% | – |
| C[n+]1ccn(CCCCCCCCCCCCCCCCCCCCn2cc[n+](C)c2)c1 [listing 2 of 3 here] | – | – | pIC50 [14]: 3.14; pIC50 [15]: 2.71; pIC50 [10]: 3.36 |
| c1cn(CCCCCCCCCCCCCCCCCCCCn2ccnc2)cn1 | < 1% | < 1% | – |
| C[n+]1ccn(CCCCCCCCCCCCn2cc[n+](C)c2)c1 | < 1% | < 1% | – |
| C[n+]1ccn(CCCCCCCCCCCn2cc[n+](C)c2)c1 | < 1% | < 1% | – |
| C[n+]1ccn(CCCCCCCCCCCCCCCn2cc[n+](C)c2)c1 | < 1% | < 1% | – |
| c1cn(CCCCCCCCCCCCCn2ccnc2)cn1 | < 1% | < 1% | – |
| C[n+]1ccn(CCCCCCCCCCCCCCCCCCn2cc[n+](C)c2)c1 | < 5% | < 1% | – |
| C[n+]1ccn(CCCCCCCCCCn2cc[n+](C)c2)c1 | < 1% | < 1% | – |
| C[n+]1ccn(CCCCCCCCCCCCCCn2cc[n+](C)c2)c1 | < 1% | < 1% | – |
| c1cn(CCCCCCCCCCCCCCCCCCn2ccnc2)cn1 | < 1% | < 1% | – |
| c1cn(CCCCCCCCCCCCCCCCn2ccnc2)cn1 | < 1% | < 1% | – |
| C[n+]1ccn(CCCCn2cc[n+](C)c2)c1 | < 1% | < 1% | – |
| C[n+]1ccn(CCCCCCCCCCCCCCCCCCCCn2cc[n+](C)c2)c1 [listing 3 of 3 here] | – | – | pIC50 [10]: 3.38 |
| C[n+]1ccn(CCCCCCCCCCCCCn2cc[n+](C)c2)c1 | < 1% | < 1% | – |
| c1cn(CCCCCCn2ccnc2)cn1 | < 1% | < 1% | – |
| c1cn(CCCCCCCCCCCCCCn2ccnc2)cn1 | < 1% | < 1% | – |
